Measurements as given in ChEMBL document CHEMBL1137778, “One scaffold, three binding modes: novel and selective pteridine reductase 1 inhibitors derived from fragment hits discovered by virtual screening” (J Med Chem, 2009).
The source made the active and inactive calls. No cut-off for these calls is given here.

Experiments:
[1] = molecular target: Bifunctional dihydrofolate reductase-thymidylate synthase (Trypanosoma brucei brucei) (UniProt Q27783); assay: Inhibition of Trypanosoma brucei DHFR-mediated reduction of cytochrome c at upto 500 uM
Chain of Bifunctional dihydrofolate reductase-thymidylate synthase (Trypanosoma brucei brucei) (Q27783 whole entry, looked up): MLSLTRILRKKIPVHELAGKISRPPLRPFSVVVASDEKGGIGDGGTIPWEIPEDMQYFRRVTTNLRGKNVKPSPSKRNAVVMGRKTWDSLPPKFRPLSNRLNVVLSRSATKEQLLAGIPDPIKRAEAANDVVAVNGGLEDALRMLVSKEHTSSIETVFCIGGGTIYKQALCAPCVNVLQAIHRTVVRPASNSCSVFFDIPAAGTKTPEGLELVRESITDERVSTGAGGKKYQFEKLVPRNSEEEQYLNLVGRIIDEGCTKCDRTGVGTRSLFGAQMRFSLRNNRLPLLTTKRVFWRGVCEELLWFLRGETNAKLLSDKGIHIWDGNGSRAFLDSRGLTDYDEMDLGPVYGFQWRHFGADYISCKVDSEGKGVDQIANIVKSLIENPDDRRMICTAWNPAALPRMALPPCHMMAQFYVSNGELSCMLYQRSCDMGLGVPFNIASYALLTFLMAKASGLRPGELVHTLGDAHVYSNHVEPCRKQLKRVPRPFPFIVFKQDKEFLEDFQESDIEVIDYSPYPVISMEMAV
Summary of the method: (§1)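 DHFR (T. brucei or human) activity followed by cytochrome c reduction coupled to enzymatic tetrahydrofolate production: 20 mM sodium citrate, 1 mM EDTA, H2F (4.4 μM), cytc (81 μM), NADPH (100 μM), pH 7.4. Absorbance at 550 nm read within the linear phase. Compounds tested up to 30 μM if PTR1 Kiapp below 1 μM, otherwise up to 500 μM.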

[2] = molecular target: T1, Dihydrofolate reductase (Homo sapiens) (UniProt P00374); assay: Inhibition of human DHFR-mediated reduction of cytochrome c at upto 500 uM; summary of the method: as §1
T1 sequence (whole entry): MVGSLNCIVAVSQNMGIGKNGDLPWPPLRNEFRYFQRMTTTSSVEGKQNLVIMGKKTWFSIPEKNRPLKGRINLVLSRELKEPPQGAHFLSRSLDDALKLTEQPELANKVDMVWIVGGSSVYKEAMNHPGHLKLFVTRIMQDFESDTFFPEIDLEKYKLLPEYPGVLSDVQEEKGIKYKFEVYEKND

[3] = molecular target: T2, Pteridine reductase, putative (Trypanosoma brucei) (UniProt Q581W1); assay: Inhibition of Trypanosoma brucei pteridine reductase 1 at 100 uM
T2 sequence (whole entry): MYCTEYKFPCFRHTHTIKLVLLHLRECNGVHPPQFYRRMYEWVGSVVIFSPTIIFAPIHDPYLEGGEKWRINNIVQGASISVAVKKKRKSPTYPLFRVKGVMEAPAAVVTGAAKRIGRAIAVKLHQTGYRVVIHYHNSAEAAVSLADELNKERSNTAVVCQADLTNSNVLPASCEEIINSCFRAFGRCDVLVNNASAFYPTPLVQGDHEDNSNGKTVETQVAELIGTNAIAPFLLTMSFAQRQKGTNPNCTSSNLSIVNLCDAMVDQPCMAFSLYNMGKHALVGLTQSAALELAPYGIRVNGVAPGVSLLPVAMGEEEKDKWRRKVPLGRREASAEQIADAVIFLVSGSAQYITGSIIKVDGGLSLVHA
Summary of the method: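 TbPTR1 activity followed by cytochrome c reduction coupled to enzymatic tetrahydrobiopterin production: 20 mM sodium citrate, 1 mM EDTA, H2B (0.35 μM), cytc (81 μM), NADPH (100 μM), pH 6.0. Absorbance at 550 nm read within the linear phase. Fragment hits tested once at 100 μM as percent inhibition.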

[4] = molecular target: T3, Pteridine reductase, putative (Trypanosoma brucei, UniProt Q581W1); assay: Apparent inhibition of Trypanosoma brucei pteridine reductase 1-mediated reduction of cytochrome c; conditions: read-out: Ki(app)
T3 sequence (Q581W1 whole entry): T2 sequence (whole entry)
Summary of the method: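 TbPTR1 activity read through cytochrome c reduction coupled to enzymatic H4B formation. Absorbance at 550 nm read within the linear phase. Kiapp derived by fitting a modified Morrison equation.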

[5] = Distribution coefficient, log D of the compound; type: physicochemical; conditions: octanol/water
[6] = molecular target: T1, Dihydrofolate reductase (Homo sapiens); assay: Inhibition of human DHFR-mediated reduction of cytochrome c at upto 30 uM; summary of the method: as §1
Trypanosoma brucei = assay: Antitrypanosomal activity against Trypanosoma brucei by cell culture assay; type: functional, organism-based
[7] = molecular target: Bifunctional dihydrofolate reductase-thymidylate synthase (Trypanosoma brucei brucei) (UniProt Q27783); assay: Inhibition of Trypanosoma brucei DHFR-mediated reduction of cytochrome c at upto 30 uM; summary of the method: as §1

inhibition [3] | SMILES | further results
 | Nc1nc2ccccc2n1CCc1ccccc1 | inhibition [1]: inactive; inhibition [2]: inactive
32.3% | Nc1nc(-c2ccc3c(c2)CCC3)cs1 | 
19.3% | Nc1nc(NCc2ccc(F)cc2)n[nH]1 | 
4.5% | O=c1[nH]cc(/N=C/c2ccc(Br)cc2)c(=O)[nH]1 | 
3.9% | CC(C)c1n[nH]c(N)n1 | 
38.5% | Nc1nnc(SCC(=O)NCc2ccc3c(c2)OCO3)[nH]1 | 
17.4% | CC(Nc1c[nH]c(=O)[nH]c1=O)c1ccccc1 (centres undefined) | 
66.4% | c1ccc(CCNc2ncnc3[nH]cnc23)cc1 | 
18.8% | Nc1nnc(-c2ccc(Cl)cc2Cl)[nH]1 | 
31.3% | Nc1nc(-c2ccncc2)cs1 | 
 | Nc1nc2cccc(-c3ccccc3)c2n1Cc1ccc(Cl)c(Cl)c1 | logD [5]: 3.7; inhibition [6]: inactive; Ki [4]: 0.007 µM; EC50 (Trypanosoma brucei): 10 µM; inhibition [7]: inactive
 | Nc1nc2cccc(Cl)c2n1Cc1ccc(Cl)c(Cl)c1 | inhibition [6]: inactive; Ki [4]: 0.51 µM; inhibition [7]: inactive
22.8% | Oc1ncc(/N=C/c2ccccc2)c(O)n1 | 
5.7% | O=c1[nH]cc(COCc2ccccc2)c(=O)[nH]1 | 
5% | CC(C)CC(=O)Nc1c[nH]c(=O)[nH]c1=O | 
43.2% | Nc1nc(-c2ccc(O)cc2)cs1 | 
5.9% | OCCNc1ncnc2[nH]cnc12 | 
4.5% | O=C(Nc1ncnc2nc[nH]c12)c1ccccc1 | 
 | CCCOc1cccc2nc(N)n(Cc3ccc(Cl)c(Cl)c3)c12 | inhibition [6]: inactive; Ki [4]: 0.047 µM; inhibition [7]: inactive
21% | O=C(Cc1ccccc1Cl)Nc1c[nH]c(=O)[nH]c1=O | 
 | COC(=O)c1ccc2nc(N)sc2c1 | inhibition [1]: inactive; Ki [4]: 21.1 µM; inhibition [2]: inactive
 | Nc1nc2ccccc2n1Cc1ccc(Cl)c(Cl)c1 | inhibition [6]: inactive; Ki [4]: 0.4 µM; inhibition [7]: inactive

inhibition [3] | SMILES | further results
36.3% | O=c1[nH]c(=O)c2c(-c3ccccc3)csc2[nH]1 | 
17.6% | Cc1ccc(CSc2n[nH]c(N)n2)c(C)c1 | 
10.7% | Nc1nc(CNC(=O)c2ccccc2)n[nH]1 | 
18.1% | CNc1nc(N)c(C(=O)c2ccccc2)s1 | 
23.1% | N#Cc1ccc(CSc2nnc(N)s2)cc1 | 
20.2% | Cc1ccc(-c2n[nH]c(N)n2)cc1 | 
-0.3% | Cc1[nH]c(=O)[nH]c(=O)c1Cc1ccccc1 | 
 | Cc1cccc(-c2ccc3nc(N)[nH]c3c2)c1 | inhibition [1]: inactive; Ki [4]: 9.8 µM; inhibition [2]: inactive
-4% | Cc1cc(C)n(-c2cc(=O)[nH]c(=O)[nH]2)n1 | 
0.9% | CC(C)CSc1n[nH]c(N)n1 | 
-3.5% | CCc1n[nH]c(N)n1 | 
 | CCn1c(N)nc2ccccc21 | inhibition [1]: inactive; Ki [4]: > 200 µM; inhibition [2]: inactive
25.1% | c1nc(NCC2CCCO2)c2nc[nH]c2n1 (centres undefined) | 
 | Nc1nc2ccccc2[nH]1 | inhibition [1]: inactive; Ki [4]: 288 µM; inhibition [2]: inactive
7.9% | O=C(Nc1c[nH]c(=O)[nH]c1=O)c1ccccc1F | 
23% | CNc1nc(N)c(C(=O)C(C)(C)C)s1 | 
44.2% | Cc1ccc(CNc2n[nH]c(N)n2)cc1 | 
45.1% | Nc1nc(C2CCCCC2)n[nH]1 | 
19.8% | COc1ccccc1-c1nnc(N)[nH]1 | 
3.3% | Nc1nc(SCC(=O)NCc2ccco2)n[nH]1 | 
-0.8% | Nc1nc(-c2ccc(Br)cc2)n[nH]1 | 
9.3% | Nc1nc(-c2ccccc2Cl)n[nH]1 | 

SMILES | inhibition [3] | further results
Nc1nc(CCc2n[nH]c(N)n2)n[nH]1 | 6.9% | 
Nc1nc2ccc(Cl)cc2[nH]1 | 72.3% | inhibition [1]: inactive; Ki [4]: 10.6 µM; Activity [2]: inactive
O=c1cc(Nc2ccc(Cl)cc2)[nH]c(=O)[nH]1 | 11.8% | 
Nc1nc(Cc2nnc(N)[nH]2)n[nH]1 | 11.4% | 
Nc1nc2ccc(C(=O)N3CCCCC3)cc2s1 | 49.9% | inhibition [1]: inactive; Ki [4]: 141 µM; inhibition [2]: inactive
